Screening data as filed in PubChem.
Myeloid diff MLP – promotes myeloid progenitor differentiation | calls only at 10 µM | ER-HoxA9 myeloid progenitors, lysozyme-GFP differentiation, flow cytometry | hit rate 1% among 360,000;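 active = normalized GFP-positive differentiation at or above the plate's own cutoff, the solvent-only control mean plus 3 SD; inconclusive = no clear call, values can overlap the other calls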;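 also: cells exposed to compound for four days before flow analysis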
MT1-MMP act inh – inhibitors of human MT1-MMP activation | HT1080 RFP-PRO-GFP cells, GFP/RFP ratio fluorescence, overnight; percent of plate control window, DMSO zero | P50281 | hit rate 0.061% among 360,000 | GFP/RFP ratio change, % at 20 µM | AID 651647;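 active = GFP/RFP ratio change of at least 30% with cell ATP level not reduced by more than half and red fluorescence within 50% of control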
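Test system: HT1080 RFP-PRO-GFP cells; Benchmarks: DMSO and RFP-L50D-GFP cell wells; Timing: cells overnight before dosing, compound overnight, 37 °C, 5% CO2; Compound: one 20 µM compound dose with 1% DMSO; Read-out: GFP/RFP fluorescence ratio.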
NRP1-CendR mod – alters CendR peptide binding to human NRP-1 | FAM-RPARPAR peptide binding to NRP-1, fluorescence polarization | inhibition, % at 25 µM | hit rate 0.85% among 360,000 | AID 602438;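 active = inhibition or corrected inhibition above about 18%, plus a signal ratio from 0.5 to 1.5, limit read from the data, passing the limit was not always enough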
MIN6 prolif – inducers of beta-cell replication in MIN6 cells | MIN6 cells proliferation, ATPlite luminescence, 48 h; cells starved in 0.2% serum; 100% = growth in 10% serum | proliferation, % at 10 µM | hit rate 0.29% among 330,000 | AID 2380;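 active = compounds whose signal lies at least 3.5 SD above the mean of all wells on their plate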;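 also: 0% = DMSO-treated cells in low-serum medium and 100% = 10% serum control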
SENP1 FRET inh – inhibitors of human SENP1 SUMO protease catalytic domain; recombinant SENP1 catalytic domain, CyPet-SUMO1-YPet FRET cleavage; hit rate 0.21% among 360,000; inhibition, % at 10 µM; Q9P0U3;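 active = inhibition at least 30% at 10 µM, raw YFP signal under a set limit, fluorescence ratio 0.5 to 1.5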;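 also: 0% = enzyme with DMSO and 100% = no enzyme wells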
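Assay system: hSENP1 catalytic domain, recombinant. Amount: SENP1 enzyme, 20 pM final. Schedule: 50 min reaction, RT, dark. Technique: FRET, CFP and YFP emission. Control set: no-enzyme wells low, DMSO-plus-enzyme wells high control.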
DAGLB inhibitor – diacylglycerol lipase beta (human) inhibition; AID 504411; inhibition, % at 5.17 µM; HEK293T DAGLB membrane lysate, EnzChek fluorogenic substrate; hit rate 0.059% among 340,000; in the data active = inhibition above about 34%;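 also: 0% = enzyme with vehicle and 100% = wells lacking enzyme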
The depositor's hits bear a star; i = inactive; ? = inconclusive; · = no result shown; + = active, no number. Rows were chosen to be rich in hits. Some 2.4% of all compounds tested hit in one or more screens of this group.

SMILES	Myeloid diff MLP	MT1-MMP act inh	NRP1-CendR mod	MIN6 prolif	SENP1 FRET inh	DAGLB inhibitor
CC(=O)OCC(=O)Nc1ccccc1C	i	0	8	2	0	3
COc1ccc(OC)c(NC(=O)CCn2ccnc2)c1	·	2	4	-2	0	-3
c1ccc2c(CNc3ccc(CNc4ncn[nH]4)cc3)cccc2c1	i	2	32*	-1	-1	1
COC(CNC(=O)c1ccc2c3c(onc13)-c1ccccc1C2=O)OC	i	34*	0	-4	8	15
COc1ccc(CC(=O)OCC(=O)c2ccc(OC)c(OC)c2)cc1	i	4	17*	0	2	-2
COc1cccc(C2=CC(=O)C(C(C)(C)C)N2C(C)(C)C)c1 (stereo unspecified)	i	1	-12	·	0	-9
COc1ccc(S(=O)(=O)N(C)C[C@H]2Oc3ccc(NS(=O)(=O)c4cccs4)cc3C(=O)N([C@H](C)CO)C[C@@H]2C)cc1	+	3	-4	·	2	-1
COC(=O)c1ccn(CSc2cc(Cl)ccc2Cl)n1	i	-2	0	-8	1	-3
N#C/C(=C/c1ccc(N2CCCCCC2)o1)c1cccc(F)c1	i	-69	127	-6	20	5
C/C(Cl)=C\Cn1c(NCCc2ccccc2)nc2c1c(=O)n(C)c(=O)n2C	+	-7	-1	-4	0	0
COc1ccc(NC(=O)Cn2nnc(C(N)=O)c2N)c(OC)c1	i	-6	33*	0	3	3
CCOC(=O)c1cccc(Nc2nc(-c3cccnc3)nc3ccccc23)c1	+	-21	-17	-4	-22	-4
Cc1csc(NC(=O)C(C)N2C(=O)c3ccccc3S2(=O)=O)n1 (stereo unspecified)	i	1	7	2	1	-2
O=S(=O)(N/N=C1/CC(c2ccccc2)Oc2ccccc21)c1ccccc1 (stereo unspecified)	+	-3	11	·	0	2
CN1CCN(S(=O)(=O)NC[C@H]2O[C@@H](n3cnc4c(N)ncnc43)[C@H](O)[C@@H]2O)CC1	+	4	-22	·	-1	-3
CCCCC(=O)OCC(=O)Nc1cccc(S(=O)(=O)NC2=NCCCCC2)c1	i	1	8	3	5	0
CCOP(=O)(OCC)C(Nc1ccc(C)cc1)c1ccco1 (stereo unspecified)	i	3	5	-2	1	-1
Cc1cc(NC(=O)CCC(=O)NNC(=O)c2ccc(C(C)(C)C)cc2)no1	i	4	36*	-2	2	-1
CC(=O)c1ccc(NC(=O)c2ccc([N+](=O)[O-])o2)cc1	?	11	-10	-4	1	-1
Cc1noc(C)c1NC(=O)N(C)C[C@H]1OCc2cnnn2CCCC(=O)N([C@H](C)CO)C[C@@H]1C	i	3	-8	·	1	-2
N=C1c2ccccc2CN1c1ccc(S(=O)(=O)N2CCCCC2)cc1	+	-19	9	-2	10	1
CCN(CC)c1ccc(NC2=C(Cl)C(=O)c3ccccc3C2=O)cc1	?	-138	36*	·	0	14
CC1=N/C(=C\c2ccc(OC(C)C)cc2)C(=O)N1c1ccc(C(=O)O)cc1	+	-2	-21	-4	-2	0
COc1cccc(N2CCN(C(C)C(=O)NC34CC5CC(CC(C5)C3)C4)CC2)c1 (stereo unspecified)	+	0	-10	0	1	-6
C=CCn1c(C)c(/C=C/c2cc[n+](C)cc2)c2ccccc21	+	-250	131	-6	-27	-38
SMILES	Myeloid diff MLP	MT1-MMP act inh	NRP1-CendR mod	MIN6 prolif	SENP1 FRET inh	DAGLB inhibitor
O=c1[nH]c2ccc(N/C(=N/S(=O)(=O)c3ccccc3)c3ccccc3)cc2[nH]1	i	1	21*	1	0	-1
COc1cc(OC)cc(-c2nnc(SCC(=O)N(Cc3ccccc3)C(C)(C)C)o2)c1	+	-5	3	-3	4	-10
Cc1c(NC(=O)CSc2nc3ccccc3c(=O)n2C(C)C)c(=O)n(-c2ccccc2)n1C	i	-2	-11	1	2	2
CCCCC(=O)N(C)c1c(CC)nc2c(OCc3ccccc3C)cccn12	i	-30	22*	·	-1	·
Cc1ccc(-c2nc(N/N=C/c3ccccc3[N+](=O)[O-])c3ccccc3n2)cc1	+	-4	4	-5	4	-4
Cc1cnc(C(=O)OCC(=O)Nc2sc3c(c2C#N)CCC3)cn1	i	2	38*	-1	-2	1
O=C(O)CN(CC(=O)O)CC(=O)O	+	6	-14	·	-4	1
COc1ccccc1NS(=O)(=O)c1cc(-c2cnc(C3CC3)o2)ccc1C	?	-6	22*	-2	1	-1
O=C1Nc2cc(C(=O)N3CCOCC3)ccc2S/C1=C/c1ccccc1F	i	-4	-10	·	-4	4
CC(=O)c1ccc(N=Nc2ccc(C)cc2)cc1	i	3	8	-2	2	7
CC(C)(C)OC(=O)NCCCCCNC(=O)c1nc[nH]c1C(=O)N1CCc2ccccc2C1	i	5	2	0	0	1
C#CCNC(=O)C[C@@H]1C[C@@]2(C(=O)OC)CC(C)(C)CC=C2N(CCc2ccc(OC)c(OC)c2)C1=O	i	3	0	·	1	·
CCc1noc(C)c1C(=O)Nc1ccccc1N1CCOCC1	i	-3	0	-3	2	-4
CCN(CC)c1ccc(/C=N/NC(=O)c2cccc(N3CCCC3=O)c2)cc1	i	4	-3	0	-18	7
CCN(CC(=O)NCc1cccs1)S(=O)(=O)c1ccc(C(C)C)cc1	i	2	32*	-2	2	-3
COC(=O)c1c(NC(=O)CN2CCC3(O)CCCCC3C2c2ccc(F)cc2)sc(C)c1C (stereo unspecified)	i	-3	-5	0	-4	-4
CN(C)c1ccc(/C=N/NC(=O)c2ccccc2)cc1	i	4	9	3	-2	0
CCOc1ccc(N2C(=O)CC(N(Cc3ccco3)C(=O)CC)C2=O)cc1 (stereo unspecified)	i	-1	1	1	5	1
COC(=O)c1ccc(S(=O)(=O)NCc2ccc(S(N)(=O)=O)cc2)n1C	i	3	1	-3	-2	0
COc1ccc(CN2C(=O)CCC2(C)c2nnnn2-c2c(C)cccc2C)cc1 (stereo unspecified)	i	4	23*	·	2	·
